Assay results reported in ChEMBL document CHEMBL2034927, “Design, synthesis, anti-HIV evaluation and molecular modeling of piperidine-linked amino-triazine derivatives as potent non-nucleoside reverse transcriptase inhibitors” (Bioorg Med Chem, 2012).

Assays:
[1] = system: Human immunodeficiency virus 1; experiment: Antiviral activity against HIV1 3B infected in human MT4 cells assessed as inhibition of virus-induced cytopathic effect after 5 days by MTT assay; format: functional, organism-based; settings: Human immunodeficiency virus 1, 3B, MT4, 120 h
Summary of the method: (§1)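 MT-4 cells spun 5 min at 1000 rpm, resuspended at 6 × 10⁵ cells/mL, then infected with HIV-1 IIIB or HIV-2 ROD at 100–300 CCID50. Test compounds were added as serial fivefold dilutions. After 5 days, viability was read by MTT reduction at 540 and 690 nm, using the median OD of three wells. EC50 is the concentration giving 50% protection against virus-induced cytotoxicity.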

[2] = system: Human immunodeficiency virus 2; experiment: Antiviral activity against HIV2 ROD infected in human MT4 cells assessed as inhibition of virus-induced cytopathic effect after 5 days by MTT assay; format: functional, organism-based; settings: Human immunodeficiency virus 2, ISOLATE ROD, MT4, 120 h; summary of the method: as §1
[3] = Cytotoxicity against human MT4 cells after 5 days by MTT assay; format: cell-based
Summary of the method: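 MT-4 cells at 6 × 10⁵ cells/mL were mock-infected with culture medium and exposed to serial fivefold dilutions of compound. After 5 days, viability was measured by MTT reduction at 540 and 690 nm, using the median OD of three wells. CC50 is the concentration reducing OD540 of the mock-infected control by 50%.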

[4] = Selectivity index, ratio of CC50 for human MT4 cells to EC50 for wild type HIV1 3B; format: toxicity, cell-based; settings: read-out: Ratio CC50/EC50
Summary of the method: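 HIV-1 IIIB stock at 100–300 CCID50 was added to MT-4 cells at 6 × 10⁵ cells/mL, with serial fivefold compound dilutions and mock-infected wells run in parallel. Viability was read by MTT at 540 and 690 nm after 5 days, using the median OD of three wells. EC50 is 50% protection from HIV-induced cytotoxicity, and CC50 is a 50% reduction of mock-infected OD540. SI is CC50/EC50.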

[5] = system: Human immunodeficiency virus 1; experiment: Antiviral activity against HIV1 RES056 harboring reverse transcriptase K103N/Y181C mutant infected in human MT4 cells assessed as inhibition of virus-induced cytopathic effect after 5 days by MTT assay; format: functional, organism-based; settings: Human immunodeficiency virus 1, RES056, MT4, 120 h
Summary of the method: (§2)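 MT-4 cells at 6 × 10⁵ cells/mL were infected with the double mutant HIV-1 RES056 (K103N+Y181C), with serial fivefold compound dilutions. After 5 days, viability was read by MTT at 540 and 690 nm, using the median OD of three wells. EC50 is 50% protection against virus-induced cytotoxicity, and CC50 is a 50% drop in OD540 of mock-infected cells. Fold resistance is the RES056 EC50 divided by the IIIB EC50.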

[6] = Selectivity index, ratio of CC50 for human MT4 cells to EC50 for HIV1 RES056 harboring reverse transcriptase K103N/Y181C RT mutant; format: toxicity, cell-based; settings: read-out: Ratio CC50/EC50
[7] = system: Human immunodeficiency virus 1; experiment: Fold resistance, ratio of EC50 for HIV1 RES056 harboring reverse transcriptase K103N/Y181C RT mutant to EC50 for wild type HIV1 3B; format: functional; summary of the method: as §2

SMILES | EC50 [1] | EC50 [2] | CC50 at 120 h [3] | selectivity ratio [4] | EC50 [5] | selectivity ratio [6] | Ratio EC50 [7]
Cc1cc(C)c(Nc2nc(N)nc(NC3CCN(Cc4ccc(C#N)cc4)CC3)n2)c(C)c1 | 0.00566 µM | > 3.26 µM | 3.26 µM | 576 | > 3.26 µM | < 1 | >575.8
CCOC(=O)c1ccc(CN2CCC(Nc3nc(N)nc(Nc4c(C)cc(C)cc4C)n3)CC2)cc1 | 0.0116 µM | > 5.91 µM | 5.91 µM | 512 | > 5.91 µM | < 1 | >511.6
Cc1cc(C)c(Nc2nc(N)nc(NC3CCN(Cc4ccc(C(N)=O)cc4)CC3)n2)c(C)c1 | 0.0204 µM | > 74.4 µM | 74.4 µM | 3640 | 3.33 µM | 22 | 162.8
Cc1cc(C)c(Nc2nc(N)nc(NC3CCN(Cc4ccc(S(N)(=O)=O)cc4)CC3)n2)c(C)c1 | 0.00575 µM | > 19.9 µM | 19.9 µM | 3450 | 0.61 µM | 32 | 105.7
Cc1cc(C)c(Nc2nc(N)nc(NC3CCN(Cc4ccc(S(C)(=O)=O)cc4)CC3)n2)c(C)c1 | 0.00555 µM | > 5.06 µM | 5.06 µM | 911 | 4.92 µM | 1 | 887.5
Cc1cc(C)c(Nc2nc(N)nc(NC3CCN(Cc4ccccc4)CC3)n2)c(C)c1 | 0.0103 µM | > 23.6 µM | 23.6 µM | 2300 | 4.93 µM | 5 | 481.3
Cc1cc(C)c(Nc2nc(N)nc(NC3CCN(Cc4ccc([N+](=O)[O-])cc4)CC3)n2)c(C)c1 | 0.00787 µM | > 3.46 µM | 3.46 µM | 439 | > 3.46 µM | < 1 | >439.1
CNc1nc(Nc2c(C)cc(C)cc2C)nc(NC2CCN(Cc3ccncc3)CC2)n1 | 0.00725 µM | > 25.8 µM | 25.8 µM | 3560 | 0.55 µM | 47 | 76.4
CCOC(=O)c1ccc(CN2CCC(Nc3nc(NC)nc(Nc4c(C)cc(C)cc4C)n3)CC2)cc1 | 0.0167 µM | > 4.95 µM | 4.95 µM | 297 | > 4.95 µM | < 1 | >297
CNc1nc(Nc2c(C)cc(C)cc2C)nc(NC2CCN(Cc3ccc(C(N)=O)cc3)CC2)n1 | 0.00461 µM | > 27.4 µM | 27.4 µM | 5940 | 0.56 µM | 49 | 121.6
CNc1nc(Nc2c(C)cc(C)cc2C)nc(NC2CCN(Cc3ccc(S(N)(=O)=O)cc3)CC2)n1 | 0.00699 µM | > 14.8 µM | 14.8 µM | 2120 | 0.51 µM | 29 | 72.7
CNc1nc(Nc2c(C)cc(C)cc2C)nc(NC2CCN(Cc3ccc(S(C)(=O)=O)cc3)CC2)n1 | 0.00606 µM | > 9.64 µM | 9.64 µM | 1590 | 3.33 µM | 3 | 549.8
COc1nc(Nc2c(C)cc(C)cc2C)nc(NC2CCN(Cc3ccncc3)CC2)n1 | 0.0133 µM | > 30.9 µM | 30.9 µM | 2320 | 1.48 µM | 21 | 111.1
CCOC(=O)c1ccc(CN2CCC(Nc3nc(Nc4c(C)cc(C)cc4C)nc(OC)n3)CC2)cc1 | 0.0147 µM | > 8.48 µM | 8.48 µM | 577 | > 8.48 µM | < 1 | >576.6
COc1nc(Nc2c(C)cc(C)cc2C)nc(NC2CCN(Cc3ccc(C(N)=O)cc3)CC2)n1 | 0.00864 µM | > 33.4 µM | 33.4 µM | 3870 | 1.11 µM | 30 | 128.3
COc1nc(Nc2c(C)cc(C)cc2C)nc(NC2CCN(Cc3ccc(S(N)(=O)=O)cc3)CC2)n1 | 0.0106 µM | > 19.6 µM | 19.6 µM | 1850 | 0.94 µM | 21 | 88.2
COc1nc(Nc2c(C)cc(C)cc2C)nc(NC2CCN(Cc3ccc(S(C)(=O)=O)cc3)CC2)n1 | 0.0119 µM | > 13.5 µM | 13.5 µM | 1130 | ≥ 1.59 µM | ≤ 8 | >=133.3
CC(C)Nc1cccnc1N1CCN(C(=O)c2cc3cc(NS(C)(=O)=O)ccc3[nH]2)CC1.CS(=O)(=O)O [DELAVIRDINE MESYLATE] | 0.035 µM |  | > 36.2 µM | > 1030 | > 36.2 µM | ≥ 1 | >1033.6
O=C1Nc2ccc(Cl)cc2[C@@](C#CC2CC2)(C(F)(F)F)O1 [EFAVIRENZ] | 0.00657 µM |  | > 6.34 µM | > 964 | 0.55 µM | > 12 | 83.6
Cc1cc(C#N)cc(C)c1Oc1nc(Nc2ccc(C#N)cc2)nc(N)c1Br [ETRAVIRINE] |  |  |  |  |  | 817 | 15.5
Cc1ccnc2c1NC(=O)c1cccnc1N2C1CC1 [NEVIRAPINE] |  |  | > 15 µM | > 75 | > 15 µM | ≥ 1 | >75
Nc1ccn([C@H]2CC[C@@H](CO)O2)c(=O)n1 [ZALCITABINE] | 1.39 µM | 1.67 µM | > 94.7 µM | > 68 |  |  | 
Cc1cn([C@H]2C[C@H](N=[N+]=[N-])[C@@H](CO)O2)c(=O)[nH]c1=O [ZIDOVUDINE] |  | 0.007 µM | ≥ 49.8 µM | ≥ 8300 | 0.01 µM | ≥ 4400 | 1.9
